From ChEMBL document CHEMBL1649062, “Integration of lead optimization with crystallography for a membrane-bound ion channel target: discovery of a new class of AMPA receptor positive allosteric modulators” (J Med Chem, 2011)
Values after ≈ are worked out from the molar mass of the structure shown.

Legend:
[1] = Kinetic solubility of the compound in phosphate buffered saline of pH 7.4; type: physicochemical
Summary of the method: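 Kinetic solubility: 10 mM DMSO stock, 5 μL diluted to 100 μL with pH 7.4 phosphate-buffered saline, equilibrated 1 h at room temperature, filtered, filtrate quantified by calibrated flow-injection chemiluminescent nitrogen detection.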

Cytochrome P450 3A4 = Cytochrome P450 3A4 (Homo sapiens, UniProt P08684); assay: Inhibition of human CYP3A4 by fluorescence assay; type: ADME
Summary of the method: (§1)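 Recombinant human CYP bactosomes (0.1 mg/mL) in 50 mM potassium phosphate pH 7.4, preincubated 10 min at 37 °C with test compound (0.1-10 μM, 7 concentrations) and fluorogenic substrate. Substrates: ethoxyresorufin 0.5 μM (1A2), FCA 50 μM (2C9), BMC 10 μM (2C19), MMC 10 μM (2D6), DEF 1 μM or 7-BQ 25 μM (3A4). Reaction started with NADPH regenerating system; metabolite formation read over 10 min. IC50 from percent of control rate; miconazole control; triplicate.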

Cytochrome P450 2C19 = Cytochrome P450 2C19 (Homo sapiens, UniProt P33261); assay: Inhibition of human CYP2C19 by fluorescence assay; type: ADME; summary of the method: as §1
[2] = Inhibition of human CYP450 by fluorescence assay; type: ADME
Summary of the method: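 Recombinant human CYP1A2, 2C9, 2C19, 2D6 and 3A4 bactosomes (0.1 mg/mL protein) preincubated 10 min at 37 °C in 50 mM potassium phosphate pH 7.4 with test compound (0.1–10 μM, methanol 3–4.5% final) and fluorogenic probe: ethoxyresorufin 0.5 μM (1A2), FCA 50 μM (2C9), BMC 10 μM (2C19), MMC 10 μM (2D6), DEF 1 μM or 7-BQ 25 μM (3A4). NADPH-regenerating system added; fluorescent metabolite read 10 min; rate as % control; IC50 fitted; triplicate.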

[3] = Distribution coefficient, log D of the compound; type: physicochemical; conditions: octanol/water
Cytochrome P450 1A2 = target: T1, Cytochrome P450 1A2 (Homo sapiens, UniProt P05177); assay: Inhibition of human CYP1A2 by fluorescence assay; type: ADME; summary of the method: as §1
T1 sequence (P05177 whole entry): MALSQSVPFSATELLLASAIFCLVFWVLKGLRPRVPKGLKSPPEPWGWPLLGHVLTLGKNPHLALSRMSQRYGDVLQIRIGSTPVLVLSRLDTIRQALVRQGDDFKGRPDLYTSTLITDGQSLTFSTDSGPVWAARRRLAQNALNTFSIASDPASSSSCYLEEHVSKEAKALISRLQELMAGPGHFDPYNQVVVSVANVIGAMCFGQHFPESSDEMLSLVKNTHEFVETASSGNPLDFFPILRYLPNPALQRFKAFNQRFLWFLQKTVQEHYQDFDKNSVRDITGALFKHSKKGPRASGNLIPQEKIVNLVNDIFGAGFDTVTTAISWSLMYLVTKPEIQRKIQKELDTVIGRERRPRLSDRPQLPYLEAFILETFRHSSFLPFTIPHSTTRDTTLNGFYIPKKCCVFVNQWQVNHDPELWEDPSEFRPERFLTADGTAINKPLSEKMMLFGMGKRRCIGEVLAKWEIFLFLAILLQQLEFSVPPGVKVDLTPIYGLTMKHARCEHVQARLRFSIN

Cytochrome P450 2D6 = Cytochrome P450 2D6 (Homo sapiens, UniProt P10635); assay: Inhibition of human CYP2D6 by fluorescence assay; type: ADME; summary of the method: as §1
Glutamate receptor 2 [4] = target: T2, Glutamate receptor 2 (Homo sapiens, UniProt P42262); assay: Allosteric modulation of human recombinant GluA2 receptor flip isoform expressed in HEK293 cells assessed as potentiation of glutamate-induced calcium influx by Fluo-4/FLIPR method relative to cyclothiazide; type: cell-based
Summary of the method: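 Stable GluA2 flip (unedited) cells seeded to confluence 2-3 days before assay; washed in HEPES buffer (145 NaCl, 5 KCl, 2 CaCl2, 1 MgCl2, 5.5 glucose, pH 7.3), loaded with 2 μM Fluo4-AM 60 min at room temperature. FLIPR dual addition: compound 5 min before 100 μM glutamate; fluorescence rise expressed against maximal cyclothiazide response, fitted pEC50 and Asym max; n ≥ 3.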

Cytochrome P450 2C9 = Cytochrome P450 2C9 (Homo sapiens, UniProt P11712); assay: Inhibition of human CYP2C9 by fluorescence assay; type: ADME; summary of the method: as §1
Glutamate receptor 2 [5] = target: T2, Glutamate receptor 2; assay: Allosteric modulation of human recombinant GluA2 receptor flip isoform expressed in HEK293 cells assessed as potentiation of glutamate-induced calcium influx by Fluo-4/FLIPR method; type: cell-based
Summary of the method: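 Stable GluA2 flip (unedited) cell line grown in DMEM/F12 with 10% FBS and seeded to confluence 2-3 days before use. Cells washed in HEPES buffer (pH 7.3) and loaded with 2 μM Fluo-4 AM for 60 min at room temperature. On FLIPR, compound was added 5 min before 100 μM glutamate. pEC50 and asymptotic maximum are relative to the maximal response to cyclothiazide, n ≥ 3.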

[6] = Plasma protein binding in rat at 3 mg/kg, po; type: ADME, organism-based; set-up: dose 3 mg/kg, route oral; conditions: read-out: PPB (converted)
[7] = Cmax in rat at 3 mg/kg, po; type: ADME, organism-based; set-up: dose 3 mg/kg, route oral; conditions: in vivo
[8] = Clearance in rat at 3 mg/kg, po; type: ADME, organism-based; set-up: dose 3 mg/kg, route oral; conditions: in vivo
Summary of the method: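 Rats dosed orally at 3 mg/kg; blood sampled via the hepatic portal vein and heart. Estimated clearance derived from in vivo hepatic extraction, taking rat liver blood flow as 85 (mL/min)/kg.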

[9] = AUC ( 0 to t) in rat at 3 mg/kg, po; type: ADME, organism-based, Plasma; set-up: dose 3 mg/kg, route oral; conditions: plasma
Brain = assay: Brain tissue binding in rat at 3 mg/kg, po; type: ADME, organism-based; set-up: dose 3 mg/kg, route oral; conditions: in vivo
in vivo = conditions: rat, po, 3 mg/kg
[10] = Apparent permeability of the compound; type: ADME; conditions: not told
Summary of the method: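 Artificial membrane permeability: donor holds 10 mM sample in pH 7.05 phosphate buffer with 0.5% hydroxypropylcyclodextrin. Membrane is 1.8% phosphatidylcholine and 1% cholesterol in decane. Donor and acceptor concentrations measured by LCMS after 3 h at room temperature; permeability expressed in nm/s.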

[11] = AUC (0 to t) in rat blood at 3 mg/kg, po; type: ADME, organism-based; set-up: dose 3 mg/kg, route oral; conditions: whole blood
[12] = Distribution coefficient, log D of the compound at pH 7.4; type: physicochemical; conditions: octanol/water
[13] = Cmax in rat blood at 3 mg/kg, po; type: ADME, organism-based; set-up: dose 3 mg/kg, route oral; conditions: whole blood

Cytochrome P450 3A4, sequence (P08684 whole entry): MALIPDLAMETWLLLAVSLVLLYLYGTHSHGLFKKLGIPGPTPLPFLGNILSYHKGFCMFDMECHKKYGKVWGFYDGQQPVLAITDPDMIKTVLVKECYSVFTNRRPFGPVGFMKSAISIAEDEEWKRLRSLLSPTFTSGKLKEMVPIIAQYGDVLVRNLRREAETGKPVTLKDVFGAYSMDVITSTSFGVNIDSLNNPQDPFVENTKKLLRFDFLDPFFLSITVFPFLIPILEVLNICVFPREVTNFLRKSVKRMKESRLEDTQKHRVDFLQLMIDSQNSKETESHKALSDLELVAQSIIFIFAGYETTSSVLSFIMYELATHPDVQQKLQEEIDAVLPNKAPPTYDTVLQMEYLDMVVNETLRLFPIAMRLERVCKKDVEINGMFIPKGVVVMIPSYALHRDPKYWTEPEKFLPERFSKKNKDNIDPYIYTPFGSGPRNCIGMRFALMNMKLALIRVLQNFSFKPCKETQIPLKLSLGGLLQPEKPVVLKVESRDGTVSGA
T2 sequence (P42262 whole entry, canonical isoform): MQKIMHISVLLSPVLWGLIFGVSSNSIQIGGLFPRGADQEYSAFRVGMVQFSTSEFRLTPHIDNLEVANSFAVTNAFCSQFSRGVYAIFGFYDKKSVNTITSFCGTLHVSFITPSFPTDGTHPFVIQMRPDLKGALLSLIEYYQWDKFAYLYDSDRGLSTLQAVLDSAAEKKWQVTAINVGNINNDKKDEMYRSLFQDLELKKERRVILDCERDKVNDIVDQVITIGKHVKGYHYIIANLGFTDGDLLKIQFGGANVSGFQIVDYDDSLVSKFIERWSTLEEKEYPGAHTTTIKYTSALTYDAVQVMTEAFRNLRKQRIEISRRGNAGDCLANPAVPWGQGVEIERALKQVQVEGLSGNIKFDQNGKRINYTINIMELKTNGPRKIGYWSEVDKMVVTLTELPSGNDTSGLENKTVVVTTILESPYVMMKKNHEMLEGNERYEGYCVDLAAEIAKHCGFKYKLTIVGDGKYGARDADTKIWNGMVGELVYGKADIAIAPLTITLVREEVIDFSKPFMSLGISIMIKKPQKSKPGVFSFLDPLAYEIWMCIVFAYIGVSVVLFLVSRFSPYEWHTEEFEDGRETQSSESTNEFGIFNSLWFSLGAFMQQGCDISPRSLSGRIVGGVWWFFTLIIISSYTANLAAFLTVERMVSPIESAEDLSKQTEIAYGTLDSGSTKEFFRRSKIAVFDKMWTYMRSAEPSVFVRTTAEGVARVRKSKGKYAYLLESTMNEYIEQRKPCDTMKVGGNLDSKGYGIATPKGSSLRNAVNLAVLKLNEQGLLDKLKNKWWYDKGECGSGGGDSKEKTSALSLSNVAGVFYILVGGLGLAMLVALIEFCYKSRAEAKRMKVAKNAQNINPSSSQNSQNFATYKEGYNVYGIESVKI
Cytochrome P450 2C19, sequence (P33261 whole entry): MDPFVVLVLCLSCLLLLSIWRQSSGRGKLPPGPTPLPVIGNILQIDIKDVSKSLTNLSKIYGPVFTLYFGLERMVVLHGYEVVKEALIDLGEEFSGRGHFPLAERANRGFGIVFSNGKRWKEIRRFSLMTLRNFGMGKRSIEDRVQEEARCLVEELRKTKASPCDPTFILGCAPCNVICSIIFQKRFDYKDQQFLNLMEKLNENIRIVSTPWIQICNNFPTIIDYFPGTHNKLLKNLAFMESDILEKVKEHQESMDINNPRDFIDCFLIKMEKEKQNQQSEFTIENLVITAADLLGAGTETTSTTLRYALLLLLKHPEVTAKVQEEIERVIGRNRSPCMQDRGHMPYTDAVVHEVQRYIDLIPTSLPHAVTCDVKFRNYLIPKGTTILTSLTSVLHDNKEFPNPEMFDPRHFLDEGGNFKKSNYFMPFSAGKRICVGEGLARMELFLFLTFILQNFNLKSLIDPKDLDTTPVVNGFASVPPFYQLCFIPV
Cytochrome P450 2D6, sequence (P10635 whole entry, canonical isoform): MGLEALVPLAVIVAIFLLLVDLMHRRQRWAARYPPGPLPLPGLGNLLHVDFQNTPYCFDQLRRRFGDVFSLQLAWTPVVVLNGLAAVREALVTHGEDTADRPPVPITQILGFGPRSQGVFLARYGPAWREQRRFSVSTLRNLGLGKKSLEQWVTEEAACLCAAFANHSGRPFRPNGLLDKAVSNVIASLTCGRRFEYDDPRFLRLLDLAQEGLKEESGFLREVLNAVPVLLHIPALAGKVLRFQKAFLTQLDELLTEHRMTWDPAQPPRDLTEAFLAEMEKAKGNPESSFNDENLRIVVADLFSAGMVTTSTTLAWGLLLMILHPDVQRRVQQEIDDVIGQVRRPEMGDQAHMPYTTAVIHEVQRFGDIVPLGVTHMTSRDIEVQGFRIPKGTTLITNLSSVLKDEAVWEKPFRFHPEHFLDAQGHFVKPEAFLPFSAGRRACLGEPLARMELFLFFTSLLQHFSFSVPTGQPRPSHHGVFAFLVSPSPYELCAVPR
Cytochrome P450 2C9, sequence (P11712 whole entry, canonical isoform): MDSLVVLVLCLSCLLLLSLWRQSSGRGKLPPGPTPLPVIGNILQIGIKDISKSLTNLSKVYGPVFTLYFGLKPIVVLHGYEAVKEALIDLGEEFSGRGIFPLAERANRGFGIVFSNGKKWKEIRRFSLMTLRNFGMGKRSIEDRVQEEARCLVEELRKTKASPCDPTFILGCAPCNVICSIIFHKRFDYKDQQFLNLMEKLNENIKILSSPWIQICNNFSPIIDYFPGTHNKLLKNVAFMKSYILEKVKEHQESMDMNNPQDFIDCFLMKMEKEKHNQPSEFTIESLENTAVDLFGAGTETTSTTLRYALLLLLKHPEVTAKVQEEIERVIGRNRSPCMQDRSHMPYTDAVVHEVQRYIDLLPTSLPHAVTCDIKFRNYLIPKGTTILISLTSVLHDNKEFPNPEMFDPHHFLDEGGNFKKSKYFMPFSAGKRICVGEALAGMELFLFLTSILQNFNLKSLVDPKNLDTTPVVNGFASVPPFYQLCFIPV

solubility kinetic [1] [mg/mL]	logD [3]	IC50 (Cytochrome P450 1A2) [µM]	Activity (Glutamate receptor 2 [4]) [%]	IC50 (Cytochrome P450 2C9) [µM]	EC50 (Glutamate receptor 2 [5]) [µM]	SMILES	also measured
0.044 (≈ 137 µM)	3	≤ 1	111	≤ 1	3.98	CC(=O)Cc1ccc(-n2nc(C(F)(F)F)c3c2CCCC3)cc1	IC50 (Cytochrome P450 3A4): ≤ 1 µM; IC50 (Cytochrome P450 2C19): 2 µM; IC50 [2]: ≤ 1 µM; IC50 (Cytochrome P450 2D6): ≤ 1 µM
0.065 (≈ 171 µM)	3.2		86	6	15.8	CCCCN(C)C(=O)c1ccc(-n2nc(C(F)(F)F)c3c2CCCC3)cc1	IC50 (Cytochrome P450 2D6): 8 µM
0.015 (≈ 38.7 µM)	3.3		102		20	CN(Cc1ccc(-n2nc(C(F)(F)F)c3c2CCCC3)cc1)S(C)(=O)=O	IC50 [2]: > 10 µM
0.013 (≈ 42.2 µM)	3	0.1	94	4	31.6	CC(=O)c1ccc(-n2nc(C(F)(F)F)c3c2CCCC3)cc1	
0.013 (≈ 37.8 µM)	3.4	4	83		31.6	CS(=O)(=O)c1ccc(-n2nc(C(F)(F)F)c3c2CCCC3)cc1	IC50 (Cytochrome P450 2D6): 6 µM
0.047 (≈ 139 µM)			79		1.26	CC(=O)NCc1ccc(-n2nc(C(F)(F)F)c3c2CCCC3)cc1	IC50 [2]: > 10 µM
0.005 (≈ 13.4 µM)	3.1		63	2	20	CN(C)S(=O)(=O)c1ccc(-n2nc(C(F)(F)F)c3c2CCCC3)cc1	
0.057 (≈ 133 µM)	3		84	1	39.8	CN(CCc1ccccc1)C(=O)c1ccc(-n2nc(C(F)(F)F)c3c2CCCC3)cc1	IC50 (Cytochrome P450 2C19): 3 µM
	1.3		94		2	CC(=O)N(C)Cc1ccc(-n2nc(C(F)(F)F)c3c2CCCC3)cc1	
0.016 (≈ 42.4 µM)	1.6		100		> 100	O=C(c1ccc(-n2nc(C(F)(F)F)c3c2CCCC3)cc1)N1CCCCC1	
0.118 (≈ 336 µM)	2.3		107	7	2	CN(C)C(=O)Cc1ccc(-n2nc(C(F)(F)F)c3c2CCCC3)cc1	fraction unbound [6]: 0.022; Cmax [7]: 0.26 µg/mL; CL/F [8]: 2.82 L/h/kg; AUC(0-t) [9]: 0.262 µg·h/mL; Brain tissue binding (% bound) (Brain): 98.8%; Kp (in vivo; brain and blood): 2.8
0.062 (≈ 176 µM)	3.6	3.5	98	8	2.51	CCC(=O)NCc1ccc(-n2nc(C(F)(F)F)c3c2CCCC3)cc1	

More lines, now with the values behind:

SMILES	solubility kinetic [1] [mg/mL]	logD [3]	IC50 (Cytochrome P450 1A2) [µM]	Activity (Glutamate receptor 2 [4]) [%]	IC50 (Cytochrome P450 2C9) [µM]	EC50 (Glutamate receptor 2 [5]) [µM]	also measured
CC(C)S(=O)(=O)NCc1ccc(-n2nc(C(F)(F)F)c3c2CCCC3)cc1	0.011 (≈ 27.4 µM)	2.8		79		10	IC50 [2]: > 10 µM
CC(C(=O)N1CCCC1)c1ccc(-n2nc(C(F)(F)F)c3c2CCCC3)cc1 (configuration not stated)	0.059 (≈ 151 µM)	2.3	6	81	1	25.1	
O=C(C(F)c1ccc(-n2nc(C(F)(F)F)c3c2CCCC3)cc1)N1CCCC1 (configuration not stated)	0.124 (≈ 314 µM)	3.4		98		31.6	IC50 [2]: > 10 µM
O=C(N1CCCC1)C1(c2ccc(-n3nc(C(F)(F)F)c4c3CCCC4)cc2)CC1	0.031 (≈ 76.8 µM)	3.8		37	0.3	31.6	IC50 (Cytochrome P450 3A4): 6 µM; IC50 (Cytochrome P450 2C19): 7 µM
O=S(=O)(NCc1ccc(-n2nc(C(F)(F)F)c3c2CCCC3)cc1)C1CC1	0.012 (≈ 30 µM)	3.2		112		10	IC50 [2]: > 10 µM
O=C1CCCN1Cc1ccc(-n2nc(C(F)(F)F)c3c2CCCC3)cc1	0.11 (≈ 303 µM)	2.4	1	132	5	1	fraction unbound [6]: 0.016; Cmax [7]: 0.121 µg/mL; CL/F [8]: 3.24 L/h/kg; AUC(0-t) [9]: 0.231 µg·h/mL; Brain tissue binding (% bound) (Brain): 99.4%; Kp (in vivo; brain): 1.4
O=C(Cc1ccc(-n2nc(C(F)(F)F)c3c2CCCC3)cc1)N1CCCC1	0.077 (≈ 204 µM)	3.3		82	3	3.16	fraction unbound [6]: 0.004; Cmax [7]: 0.095 µg/mL; CL/F [8]: 3.3 L/h/kg; AUC(0-t) [9]: 0.166 µg·h/mL; Brain tissue binding (% bound) (Brain): 98.1%; Kp (in vivo; brain and blood): 0.9
O=C1CCCN1Cc1ccc(-n2nc(C(F)(F)F)c3c2COCC3)cc1	0.123 (≈ 337 µM)		> 10	116	> 10	5.01	IC50 (Cytochrome P450 3A4): > 10 µM; fraction unbound [6]: 0.057; IC50 (Cytochrome P450 2C19): > 10 µM; Papp [10]: 440 nm/s; AUC(0-t) [11]: 0.824 µg·h/mL; Brain tissue binding (% bound) (Brain): 94.9%; IC50 (Cytochrome P450 2D6): > 10 µM; logD [12]: 2.6; Cmax [13]: 0.331 µg/mL
O=C(Cc1ccc(-n2nc(C(F)(F)F)c3c2CCCC3)cc1F)N1CCCC1	0.041 (≈ 104 µM)	3.7		79	7	1.26	fraction unbound [6]: 0.002; Cmax [7]: 0.111 µg/mL; CL/F [8]: 3.3 L/h/kg; AUC(0-t) [9]: 0.248 µg·h/mL; Brain tissue binding (% bound) (Brain): 99.4%; Kp (in vivo; brain and blood): 0.3
O=C(N1CCCC1)C(F)(F)c1ccc(-n2nc(C(F)(F)F)c3c2CCCC3)cc1	0.124 (≈ 300 µM)	3.4		94	4	20	
O=C(Cc1ccc(-n2nc(C(F)(F)F)c3c2CCCC3)cc1)NC1CCCC1				100	0.2	63.1	IC50 (Cytochrome P450 3A4): 0.7 µM; IC50 (Cytochrome P450 2D6): 8 µM
O=S1(=O)CCCN1Cc1ccc(-n2nc(C(F)(F)F)c3c2CCCC3)cc1	0.012 (≈ 30 µM)	3.3		118		10	fraction unbound [6]: 0.032; Cmax [7]: 0.136 µg/mL; CL/F [8]: 2.46 L/h/kg; AUC(0-t) [9]: 0.364 µg·h/mL; Papp [10]: 400 nm/s; IC50 [2]: > 10 µM; Brain tissue binding (% bound) (Brain): 99.5%; Kp (in vivo; brain and blood): 2.5
O=C1CCCN1Cc1ccc(-n2nc(C(F)(F)F)c3c2CCCC3)cc1F	0.088 (≈ 231 µM)	3.3	2	112	9	1	fraction unbound [6]: 0.011; Cmax [7]: 0.167 µg/mL; CL/F [8]: 2.82 L/h/kg; AUC(0-t) [9]: 0.331 µg·h/mL; Papp [10]: 420 nm/s; Kp (in vivo; brain): 1.3
